Results on five compounds are retold here after ChEMBL document CHEMBL1131628 (J Med Chem, 1998).

Data set [1] in a line: Bioavailability in rat. The data set is classed as ADME, organism-based. The following applies: in vivo. Summed up:
(§1)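 Male Sprague-Dawley rats, n = 4 per group, 10 mg/kg iv (jugular slow bolus) or oral gavage, 10 mg/mL in ethanol–propylene glycol–D5W (20:30:50) with 1 equiv NaOH. Tail-vein plasma taken 0.1 (iv only) to 12 h, assayed by HPLC after extraction. AUC by trapezoidal rule extrapolated to infinity; T1/2 from terminal rate constant; F as oral/iv AUC.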

Data set [2] has as its target T1, Endothelin receptor type B (Homo sapiens, UniProt P24530).
T1 sequence (P24530 whole entry): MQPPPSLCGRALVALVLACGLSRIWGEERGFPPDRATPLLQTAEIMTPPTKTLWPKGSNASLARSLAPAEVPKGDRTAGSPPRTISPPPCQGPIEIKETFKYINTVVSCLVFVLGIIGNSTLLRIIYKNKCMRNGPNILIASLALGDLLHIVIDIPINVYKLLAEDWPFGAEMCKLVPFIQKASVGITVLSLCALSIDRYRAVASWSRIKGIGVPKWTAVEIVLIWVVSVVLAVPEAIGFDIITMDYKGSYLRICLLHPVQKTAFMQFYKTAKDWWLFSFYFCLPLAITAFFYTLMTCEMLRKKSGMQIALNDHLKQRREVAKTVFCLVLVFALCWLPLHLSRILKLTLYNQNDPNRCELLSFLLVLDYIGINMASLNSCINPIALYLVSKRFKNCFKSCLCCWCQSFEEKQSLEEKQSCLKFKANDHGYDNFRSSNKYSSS
Briefly: Tested for binding affinity for human Endothelin B receptor by measuring its ability to displace [125I]-ET-3 from chinese hamster ovary cells(CHO). Type of data set: cell-based.

Data set [3] is described as follows: Pharmacokinetic profile-half life was evaluated in rats upon intravenous administration. The settings on record: rat, in vivo. Type of data set: ADME, organism-based. Summed up:
as §1

In data set [4] the target is T2, Endothelin-1 receptor (Homo sapiens, UniProt P25101).
T2 sequence (P25101 whole entry): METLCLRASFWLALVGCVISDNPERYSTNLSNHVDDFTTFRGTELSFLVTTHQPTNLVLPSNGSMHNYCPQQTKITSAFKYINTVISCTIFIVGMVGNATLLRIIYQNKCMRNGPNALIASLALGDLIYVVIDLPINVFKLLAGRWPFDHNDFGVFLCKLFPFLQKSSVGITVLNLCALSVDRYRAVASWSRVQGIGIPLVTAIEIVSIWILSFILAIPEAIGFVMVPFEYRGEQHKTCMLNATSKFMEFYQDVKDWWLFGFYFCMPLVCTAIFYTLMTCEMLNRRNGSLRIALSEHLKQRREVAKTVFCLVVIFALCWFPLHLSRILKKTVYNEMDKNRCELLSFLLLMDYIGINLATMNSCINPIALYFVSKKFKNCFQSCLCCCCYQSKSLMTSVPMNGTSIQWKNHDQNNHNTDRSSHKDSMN
Briefly: Tested for binding affinity for human Endothelin A receptor by measuring its ability to displace [125I]-ET-1 from chinese hamster ovary cells(CHO). The data set is classed as cell-based.

Data set [5] addresses T3, Endothelin-1 receptor (Rattus norvegicus, UniProt P26684).
T3 sequence (P26684 whole entry): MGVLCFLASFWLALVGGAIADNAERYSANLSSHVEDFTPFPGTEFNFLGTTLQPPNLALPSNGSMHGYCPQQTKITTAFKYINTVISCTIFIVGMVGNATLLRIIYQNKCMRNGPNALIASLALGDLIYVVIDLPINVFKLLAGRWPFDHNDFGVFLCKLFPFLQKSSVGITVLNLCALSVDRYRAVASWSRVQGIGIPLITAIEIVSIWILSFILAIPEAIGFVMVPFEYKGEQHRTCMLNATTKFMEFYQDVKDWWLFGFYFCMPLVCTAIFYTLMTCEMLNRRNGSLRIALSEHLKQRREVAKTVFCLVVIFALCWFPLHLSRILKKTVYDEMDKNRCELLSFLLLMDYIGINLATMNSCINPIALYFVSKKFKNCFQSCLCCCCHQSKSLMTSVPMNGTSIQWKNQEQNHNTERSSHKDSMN
Briefly: Binding affinity for endothelin A receptor by measuring its ability to displace [125I]ET1 from prolactin secreting rat pituitary cells(MMQ). The data set is classed as cell-based, Pituitary gland cell.

Data set [6] addresses T1, Endothelin receptor type B. Briefly: Tested for binding affinity for human Endothelin B receptor by measuring its ability to displace [125I]ET-3 from chinese hamster ovary cells(CHO). Type of data set: cell-based.
The nature of data set [7]: Pharmacokinetic profile-half life was evaluated in rats upon oral administration. Type of data set: ADME, organism-based. The following applies: rat, in vivo. Summed up: as §1
Data set [8] has as its target T2, Endothelin-1 receptor. Briefly: Tested for binding affinity for human Endothelin A receptor by measuring its ability to displace [125I]ET1 from chinese hamster ovary cells(CHO). The data set is classed as cell-based.
Data set [9] can be described thus: Pharmacokinetic profile Cmax was evaluated in rats. The data set is classed as ADME, organism-based. The settings on record: rat, in vivo. An outline of the steps:
as §1

Data set [10] in a line: Pharmacokinetic profile AUC was evaluated in rats. Type of data set: ADME, organism-based. On the set-up: concentration or dose not given beside the values. The following applies: rat, in vivo. Summed up:
as §1

As a reminder, the bioavailability is the share of a dose that reaches the circulation, judged against a reference dose that is usually intravenous. For orientation: Ki means the equilibrium dissociation constant of an inhibitor or competing ligand from its target. One may read the half-life as the time in which the quantity being followed falls by half. `COc1ccc(C(=O)/C(Cc2cc(OC)c(OC)c(OC)c2)=C(\C(=O)[O-])c2ccc3c(c2)OCO3)cc1.[Na+]` [PD-156707 SODIUM] gave a bioavailability in data set [1] of 41%. Moreover, the inhibition constant Ki in data set [2] came out at 139 nM. The half-life in data set [3] is 1 h.
Compound `Cc1cc2c(cc1CC(=O)c1ccsc1S(=O)(=O)Nc1onc(C)c1Cl)OCO2` gave a bioavailability in data set [1] of 60%. For the same compound, the Ki in [2] is above 4300 nM; on Endothelin-1 receptor [4] it was 0.43 nM. The compound further gave a half-life in [3] of 6.7 h.
For `COc1ccccc1Oc1c(NS(=O)(=O)c2ccc(C)cn2)nc(-c2ccnc(-c3nnn[nH]3)c2)nc1OCCO` [CLAZOSENTAN], the Ki is 175 nM in data set [2] and 0.13 nM on Endothelin-1 receptor [4]. This compound showed a half-life in [3] of 0.8 h.
Usually IC50 stands for the concentration that inhibits the measured activity by half. One may read the Cmax as the highest concentration seen after dosing. What is called AUC is the area under the concentration-time curve, a measure of exposure. `CCCCN(CCCC)C(=O)CN1C[C@H](c2ccc3c(c2)OCO3)[C@@H](C(=O)O)[C@@H]1CC(C)(C)CCC` had a bioavailability in data set [1] of 76.8%. Further, the IC50 came out at 1.3 nM on Endothelin-1 receptor [5], 2800 nM in data set [6] and 0.29 nM at Endothelin-1 receptor [8]. The half-life in data set [7] is 3.85 h; in data set [3], 2.45 h. The highest level in [9] (Cmax) was 1480 ng/mL. Besides, the area under the curve (AUC) in data set [10] was 7060 ng·h/mL.
Take `Cc1noc(NS(=O)(=O)c2cccc3c(N(C)C)cccc23)c1C` [BMS-182874]: the Ki in data set [2] was above 50000 nM.
